Source: PubChem (several laboratories)
Most compounds without a hit are left out; they make up all but 2.2% or so of the library.
Cneo AK release: Cryptococcus neoformans lysis via adenylate kinase release | C. neoformans lysis, adenylate kinase release luminescence, 4 h; normalised: neutral wells 0, clomiphene wells 100 | lysis activity, % at 15 µM | 0.2% of 360,000 active | AID 651654;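 active = mean lysis activity across replicates of at least 80%, whatever share of replicates individually reach that level; inactive = mean lysis activity below 80%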
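Material – Cryptococcus neoformans yeast cells · Quantity – 5 × 10^6 yeast cells/mL · Buffer or medium – YPD medium · Compound – single dose · Timing – 4 h static compound exposure, 37 °C, read 1 h post-reagent · Signal – adenylate kinase release luminescence · Read-out basis – lysis from increased AK signal · Benchmarks – Clomiphene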
SUMO Mot1 rescue: SUMOylation pathway inhibition by Mot1-301 growth rescue; growth rescue, % at 18.8 µM; S. cerevisiae Mot1-301 growth rescue, ATP luminescence, 38.5C; percent above DMSO median, 100 means doubled; 1% of 320,000 active;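 active = every valid replicate shows activation above 250% relative to neutral control wells; inactive = the rest, any valid replicate at or below 250%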;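 note: OY570 slx delta 5 strain wells were the positive control but not used for scaling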
CR mimetic SO: lowers age-related superoxide in aged yeast cells; S. cerevisiae aged cells, superoxide DHE fluorescence; stronger effect = lower value; superoxide response (% of plate mean), % at 10 µM; 0.18% of 330,000 active; AID 2690;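 active = superoxide response under a set limit, about three screen SD below normal, cut at about 65% in these data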;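 note: yeast aged for seven days with compound at 30 °C before DHE staining; 100% = average MFI of all compound-treated wells on the plate with controls excluded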
PglD DTNB: inhibitors of Campylobacter jejuni PglD acetyltransferase; purified PglD enzyme, DTNB colorimetric CoA detection; inhibition, % at 12.5 µM; 0.098% of 360,000 active; AID 602405; in the data active = inhibition above about 16%, passing the limit was not always enough
rRNA inh HTS: inhibitors of bacterial rRNA selective over humanized ribosomes; E. coli WT GFP vs humanized-ribosome RFP mutants, fluorescence, 24 h; stronger effect = lower value; DMSO median 0, no signal -100; 1.6% of 350,000 active; GFP signal change (wild-type ribosome), % (concentration not given with the values);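 active = significant combined selectivity score with lowered wild-type GFP, culture density cut under 30%, mutant RFP and density less affected; inactive = any of these conditions unmet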
Superoxide pick: confirmation of caloric restriction mimetics inhibiting yeast age-related superoxide; shares compounds with CR mimetic SO; S. cerevisiae aging, superoxide DHE fluorescence; stronger effect = lower value; superoxide response (% of plate), % at 10 µM; 1% of 850 active; AID 434994;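 active = superoxide signal below 65% of the plate average of sample wells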;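 note: cells aged with compound for 7 days at 30 degrees C before staining; 100% equals mean DHE fluorescence of all compound wells on the plate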
DHE counter: DHE fluorescence interference, counter-screen artifact | shares compounds with CR mimetic SO | S. cerevisiae BY4741, flow cytometry; stronger effect = lower value | fluorescence response, % at 10 µM | 850 tested, under 10 active | AID 435000;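 active = fluorescence response below 15%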;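 note: percent of the mean fluorescence averaged over all compound wells on the plate; lower means stronger quenching of DHE signal or ROS scavenging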
Numbers without * were called inactive; x = not tested or not shown.

SMILES | Cneo AK release | SUMO Mot1 rescue | CR mimetic SO | PglD DTNB | rRNA inh HTS | Superoxide pick | DHE counter
COc1ccc(-c2ccc3c(c2)O[C@H](CN(C)C(=O)Nc2ccccc2F)[C@H](C)CN([C@@H](C)CO)S3(=O)=O)cc1 | 1.2 | x | x | -2.1 | -2.9 | x | x
CO[C@H]1CN(C)C(=O)c2ccc(NC(=O)c3ccccc3)cc2OC[C@@H](C)N(CC2CC2)C[C@H]1C | -1.2 | x | x | -0.8 | 1.6 | x | x
COc1ccc2c3c([nH]c2c1)[C@@H](CO)N(C(=O)C1CCCC1)CC31CN(S(C)(=O)=O)C1 | x | x | x | x | -2.9 | x | x
CCOc1ccc(NS(=O)(=O)c2ccc(N)cc2)cc1 | 1.0 | 4.8 | 101.0 | -1.8 | x | 98.2 | 90.0
CCN(CC)S(=O)(=O)c1ccc(N2CCCC2)c(NC(=O)Cc2ccccc2)c1 | x | -20.6 | 39.7* | x | -2.6 | 110.4 | 108.0
OC(COCC(F)(F)C(F)(F)C(F)(F)C(F)F)Cn1c2ccccc2c2ccccc21 (stereo not given) | x | 9.8 | 138.6 | x | -30.2 | 99.5 | 105.4
Cc1ccccc1-c1nc(CS(=O)(=O)CC(=O)NCCCN2CC(C)CC(C)C2)c(C)o1 (stereo not given) | 8.2 | 6.2 | 65.2* | -0.5 | -1.0 | 93.9 | 90.3
Cc1ccc(-n2nc3ccc(NC(=O)/C=C/c4ccco4)cc3n2)cc1 | -1.7 | -8.1 | 54.5* | -4.1 | 4.3 | 102.0 | 95.4
CSc1ncc(Cl)c(C(=O)Nc2ccc(C)c(C)c2)n1 | -0.9 | -7.7 | 65.3* | -2.9 | 2.0 | 98.9 | 113.8
O=C(CN1CCN(c2ccccn2)CC1)Nc1cc(F)ccc1F | -0.5 | -1.0 | 107.5 | -3.0 | 9.7 | 103.3 | 100.4
Cc1noc(C)c1NC(=O)N(C)C[C@@H]1OCCCC[C@@H](C)Oc2ccc(NC(=O)c3ccccc3)cc2C(=O)N([C@H](C)CO)C[C@@H]1C | 13.0 | x | x | -2.7 | 3.8 | x | x
CC(=O)N(C)C[C@@H]1Oc2ccc(N(C)C)cc2C(=O)N(C)C[C@H]1C | x | x | x | x | -0.8 | x | x
COc1cc2ccc(-c3ccc4ccccc4n3)cc2cc1OC | x | x | x | x | -5.8 | x | x
CC(c1ccco1)N(C(=O)c1ccccc1NS(=O)(=O)c1ccc(Cl)c([N+](=O)[O-])c1)c1ccccn1 (stereo not given) | 0.4 | 76.8 | 65.1* | 0.8 | 3.6 | 97.1 | 88.4
C[C@H]1CN([C@@H](C)CO)C(=O)Cc2cc(NC(=O)C3CC3)ccc2O[C@H]1CN(C)S(=O)(=O)c1cn(C)cn1 | -3.2 | x | x | 1.4 | 1.3 | x | x
Cc1ccc(S(=O)(=O)N(C)c2ccc(N)cc2)cc1 | 0.2 | 0.8 | 92.5 | -1.1 | x | 107.4 | 103.7
Cc1ccc(-c2nnc(Nc3ccc(CC(N)=O)cc3)c3ccccc23)cc1S(N)(=O)=O | -1.5 | -2.6 | 84.2 | -0.7 | -9.5 | 99.4 | 97.0
CC(=O)N1CCc2cc(S(=O)(=O)CCC(=O)N3CCN(c4ccccc4)CC3)ccc21 | -0.7 | 149.0 | 98.4 | 2.1 | 1.1 | x | x
COc1ccc(C(=O)N2CCN(c3cccc(Cl)c3)CC2)cc1 | 3.8 | 11.6 | 100.6 | 1.5 | -11.7 | 98.3 | 107.9
COc1ccc(NC(=O)Nc2ccc3c(c2)C(=O)N([C@@H](C)CO)C[C@@H](C)[C@@H](CN(C)C(=O)NC(C)C)O3)cc1 | 5.7 | x | x | -3.0 | 0.2 | x | x
CC(=O)c1cccc(NC(=O)NCCc2ccc(Cl)cc2)c1 | -2.8 | -0.2 | 96.0 | -2.7 | 1.1 | x | x
COc1ccc(-c2c[n+]3c(n2-c2ccccc2)SCC3)cc1 | 2.5 | -9.3 | 84.0 | -0.7 | -0.1 | x | x
Cc1nnsc1-c1c(C(=O)N2CCOCC2)c(C)nn1-c1ccc(Cl)cc1 | x | -2.7 | 45.7* | x | x | 97.7 | 86.7
CS(=O)(=O)N1CC(=O)N2[C@H](CO)[C@H](c3ccc(C#Cc4ccccc4)cc3)[C@@H]2C1 | x | x | x | x | 1.7 | x | x
CCOC(=O)c1c(N)sc(N)c1C(=O)OCC | x | -8.1 | 96.3 | x | x | x | x
Cc1cc(-c2nnc(SCC(=O)Nc3ccccc3)n2C)no1 | x | -9.2 | 57.8* | x | 4.0 | 103.8 | 115.5
Clc1ccc(/C=C/c2nc(Cl)c(-c3ccc(Cl)cc3)c(Cl)n2)cc1 | 4.6 | 1.3 | 62.8* | -4.8 | 4.2 | 91.9 | 91.7
CCN(CC)c1ccc(N=Cc2ccccc2[N+](=O)[O-])cc1 | -0.4 | 9.8 | 104.2 | 0.9 | -31.7* | x | x
N#Cc1ccc(Nc2ccccc2)c(N)c1 | -1.1 | 27.2 | 60.8* | 0.5 | x | 93.3 | 107.1
